Bioassay records as filed in PubChem BioAssay.
Most compounds without a hit are left out; they make up all but 0.55% or so of the library.
HSV replic up = enhancers of HSV replication in host cells, fold increase, host cell viability; HSV replication augmentation in cells; maximum fold increase; 220,000 compounds, 0.005% hits; AID 1956, 2009; in the data active means maximum fold increase above about 1.5; tested in PC3 cells
p97 inhibitor = inhibitors of human p97 ATPase, primary screen, biochemical; Transitional endoplasmic reticulum ATPase (Homo sapiens), P55072; recombinant p97 ATPase, Kinase-Glo ATP luminescence, 3 h; inhibition, % at 8 µM; 220,000 compounds, 0.42% hits; in the data active means inhibition above about 15%;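 further: 0% = DMSO vehicle and 100% = wells lacking enzyme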
ABCB1 inh = ABCB1 efflux pump inhibitors, primary screen, cell-based, multiplex, flow cytometry, ABCG2 counter-screen; inhibition, % at 6.6 µM; 190,000 compounds, 0.067% hits; ATP-dependent translocase ABCB1 (Homo sapiens), P08183; CCRF-Adr cells, JC-1 efflux; in the data active means inhibition above about 40%;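 further: 0% = vehicle and 100% = reference inhibitor; higher value means more JC-1 retained so stronger ABCB1 efflux block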
ABCG2 block = ABCG2 efflux pump inhibitors, primary screen, multiplex with ABCB1, IgMXP3 cells, flow cytometry; Broad substrate specificity ATP-binding cassette transporter ABCG2 (Homo sapiens), Q9UNQ0; JC-1 efflux; inhibition, % at 6.6 µM; 190,000 compounds, 0.1% hits; AID 1325, 2008;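 active means inhibition above 80%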;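 further: 0% = DMSO and 100% = nicardipine control wells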
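Measure – % inhibition of efflux relative to nicardipine and DMSO · Test system – ABCG2 IgMXP3 and barcoded ABCB1 CCRF-Adr cell mix · Control set – nicardipine as high control, DMSO as low control · Compound – one concentration, 6.6 µM final · Signal – flow cytometry of retained JC-1 fluorescence · Timing – 10 min exposure at 25 °C with rotation, no wash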
Rad51 HR inh = human RAD51 strand exchange inhibitors, primary screen, biochemical, fluorescence; hRad51 DNA strand exchange, fluorescence dequenching; inhibition, % at 10 µM; DNA repair protein RAD51 homolog 1 (Homo sapiens), Q06609; 200,000 compounds, 0.085% hits;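 active means inhibition above 40% at the single screening dose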;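 further: 0% = DMSO control wells and 100% = blanks with heterologous ssDNA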
Target sequence (Q06609 whole entry, looked up): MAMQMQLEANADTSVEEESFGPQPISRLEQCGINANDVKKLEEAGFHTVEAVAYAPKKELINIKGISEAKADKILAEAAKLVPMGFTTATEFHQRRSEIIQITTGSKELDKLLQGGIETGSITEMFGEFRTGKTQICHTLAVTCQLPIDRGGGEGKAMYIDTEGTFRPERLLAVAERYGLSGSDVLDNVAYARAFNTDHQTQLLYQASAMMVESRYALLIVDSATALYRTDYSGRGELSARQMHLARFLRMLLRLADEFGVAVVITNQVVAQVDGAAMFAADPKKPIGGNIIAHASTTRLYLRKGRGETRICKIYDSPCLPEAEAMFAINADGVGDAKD
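Test system: preformed human Rad51 ssDNA filaments; also added: Donor/quencher-labelled 47-bp dsDNA substrate; doses: 10 µM final, single point; times: 37 °C 15-min filament assembly, 30-min compound preincubation, 15-min exchange; detection: FRET fluorescence dequenching, excitation 485 nm, emission 520 nm; read-out basis: Fluorescence-based percent inhibition, control- and blank-normalised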
ABCB6 inh MLPCN = ABCB6 transporter inhibitors, primary screen, K562-ABCB6 cells, flow cytometry, MLPCN library; K562-ABCB6 porphyrin accumulation, 1 h; hits give low values; fluorescence ratio to DMSO, % at 10 µM; 360,000 compounds, 0.19% hits;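 active means fluorescence ratio to DMSO below 75%, the collection mean minus 3 SD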;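 further: signal is porphyrin accumulated inside mitochondria; 100% equals median channel fluorescence of DMSO control wells; lower ratio means ABCB6 inhibition with less porphyrin fluorescence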
ABCB6 blocker 1 = ABCB6 transporter inhibitors, confirmation, K562-ABCB6 cells, flow cytometry, cherry pick 1. shares compounds with ABCB6 inh MLPCN. ratio response (% of DMSO), % at 10 µM. 700 tested, under 10 active. K562-ABCB6 porphyrin accumulation, 1 h; hits give low values;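 active means repeat-averaged ratio response below 75% of DMSO, the collection mean minus 3 SD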;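 further: median porphyrin fluorescence at 575 nm with 488 nm excitation from mitochondria; lower ratio means less porphyrin signal so ABCB6 inhibition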
K562 vector FC = empty-vector K562 compound effect – cell-based, flow cytometry, cherry pick set 2, counter-screen for ABCB6 inhibitor project, dose response | K562 empty-vector cells, flow cytometry fluorescence, 1 h | shares compounds with ABCB6 inh MLPCN | AID 624484, 2012 | 25 tested, under 10 active | percent response (fluorescence), % at 100 µM;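 active means compounds whose half-maximal effective concentration is below 100 µM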
The depositor's hits bear a star; i = inactive; . = no result shown.

SMILES	HSV replic up	p97 inhibitor	ABCB1 inh	ABCG2 block	Rad51 HR inh	ABCB6 inh MLPCN	ABCB6 blocker 1	others
COc1ccccc1-c1nnc(SC/C(O)=C(\C#N)c2nc3ccccc3[nH]2)n1C1CCCCC1	i	3.2	0.4	7.9	.	71.0*	102.0
Cc1ccc(-c2cnc(C(O)c3cc(F)cc(Cl)c3)[nH]2)cc1 (centres undefined)	.	.	.	.	.	90.0	.
CCOC(=O)c1c(C)n(OCc2ccccc2)c2ccc3nonc3c12	i	1.3	1.5	15.1	8.0	96.0	.
Cc1ccc(Cl)cc1-c1cc(C(=O)NCC2CCCCC2)[nH]n1	.	.	.	.	.	98.0	.
COc1ccc(OC)c(N2C(=O)c3ccccc3C2c2nnnn2-c2ccc3c(c2)OCCO3)c1 (centres undefined)	.	.	.	.	.	99.0	.
COCCNC(=O)CCc1nnc2ccc(N3CCC(C)CC3)nn12	.	.	.	.	.	96.0	101.0
CCSc1ncc(Cl)c(C(=O)Nc2ccc(S(=O)(=O)Nc3ncccn3)cc2)n1	.	.	.	.	.	108.0	.
COC(=O)[C@@]1(Cc2ccc(F)cc2)[C@H]2c3cc(C(=O)N4CCCC4)n(C)c3C[C@H]2CN1C(=O)c1ccccc1	.	.	.	.	.	115.0	.
CCCC(C(=O)NC1CCCC1)N(Cc1ccc(OC)cc1)C(=O)c1snc(C(N)=O)c1N (centres undefined)	.	.	.	.	.	100.0	.
CC(C)c1nnc(NC(=O)c2nc(S(=O)(=O)Cc3ccccc3)ncc2Cl)s1	.	.	.	.	.	81.0	.	K562 vector FC=198.7
Cc1ccc(NC(=O)c2nc(S(=O)(=O)Cc3ccccc3C)ncc2Cl)cc1C	.	.	.	.	.	48.0*	.	K562 vector FC=254.3
CCCS(=O)(=O)c1ncc(Cl)c(C(=O)Nc2ccc(S(=O)(=O)Nc3ncccn3)cc2)n1	.	.	.	.	.	103.0	104.0
COc1ccc2oc(-c3ccc(NC(=O)c4ccc(N5CCOCC5)c([N+](=O)[O-])c4)cc3)nc2c1	i	1.7	-1.9	-19.4	-8.6	60.0*	98.0
Cc1ccc(-c2csc3ncnc(N4CCN(S(=O)(=O)c5cccs5)CC4)c23)cc1	.	.	.	.	.	74.0*	97.0
CCN(CC)CCNC(=O)CCc1nnc2ccc(N3CCC(C)CC3)nn12	.	.	.	.	.	99.0	103.0
CCN1CCN(C2=C(Cl)C(=O)N(Cc3ccccc3)C2=O)CC1	i	-2.7	0.4	0.8	-2.6	102.0	.
CCc1ccc(NC(=O)c2nc(S(=O)(=O)Cc3ccccc3)ncc2Cl)cc1	.	.	.	.	.	66.0*	.	K562 vector FC=258.6
CC(C)NC(=O)N(C)C[C@H]1Oc2ncc(Br)cc2C(=O)N([C@H](C)CO)C[C@@H]1C	.	.	.	.	.	101.0	.
O=C(Nc1nnc(C2CC2)s1)c1cc(S(=O)(=O)N2CCCCC2)ccc1N1CCOCC1	i	2.0	.	.	10.3	99.0	.
CC1C(=O)N(Cc2cn(CCC3OCCCO3)nn2)CCS(=O)(=O)N1Cc1ccc(-c2ccc(Cl)nc2)cc1 (centres undefined)	.	.	.	.	.	104.0	.
Cc1ccc(S(=O)(=O)CCC#N)cc1	i	3.1	.	.	-27.1	19.0*	97.0
CCCS(=O)(=O)NC(=O)C1(C)CCN(C(=O)c2ccc(C(F)(F)F)cc2)C1 (centres undefined)	.	.	.	.	.	70.0*	101.0
CC1CCN(CCNC(=O)CCS(=O)(=O)c2ccc(Br)cc2)CC1	i	3.1	0.3	-6.5	-0.9	7.0*	95.0
CC(=O)Nc1cccc(-c2ccnc3c2CC(C)(C(=O)Nc2ccc4c(c2)OCO4)O3)c1 (centres undefined)	.	.	.	.	.	105.0	102.0
Cc1ccc(F)c(S(=O)(=O)NC(=O)C2(C)CCN2C(=O)Cc2cc(F)ccc2F)c1 (centres undefined)	.	.	.	.	.	102.0	98.0
SMILES	HSV replic up	p97 inhibitor	ABCB1 inh	ABCG2 block	Rad51 HR inh	ABCB6 inh MLPCN	ABCB6 blocker 1	others
CC1(C)Cn2c(nnc2-c2ccccc2)S1	i	0.9	-0.1	-0.2	-3.8	74.0*	102.0
CCOC(=O)c1sc2nc(C)cc(-c3ccccc3)c2c1N	i	3.0	0.2	0.5	3.9	71.0*	100.0
COc1ccc(CCNC/C=C/c2ccccc2)cc1	.	.	.	.	.	102.0	.
CCOC(=O)c1ccccc1NC(=O)C1CCCO1 (centres undefined)	.	.	.	.	.	101.0	.
CCOC(=O)c1ccc(NC(=O)c2nc(S(=O)(=O)Cc3ccccc3)ncc2Cl)cc1	.	.	.	.	.	46.0*	.	K562 vector FC=230.8
CCOc1ccccc1NC(=O)c1nc(S(=O)(=O)Cc2ccccc2)ncc1Cl	.	.	.	.	.	44.0*	.	K562 vector FC=275.6
CN(C(=O)C1CCCC1)C1CCS(=O)(=O)C1 (centres undefined)	.	.	.	.	.	71.0*	99.0
CCN(CC(=O)NCc1ccc(F)cc1)C(=O)C(C)Oc1cccc(Cl)c1 (centres undefined)	.	.	.	.	.	100.0	.
COCCN(Cc1ccc(C)cc1)C(=O)[C@H]1O[C@@H](n2ccc(=O)[nH]c2=O)[C@H](O)[C@@H]1O	.	.	.	.	.	97.0	.
O=[N+]([O-])c1ccc(OCCn2cncn2)cc1	.	.	.	.	.	63.0*	100.0
CCCc1nnc(NC(=O)c2nc(S(=O)(=O)Cc3ccc(C)cc3)ncc2Cl)s1	.	.	.	.	.	91.0	.	K562 vector FC=260.7
COc1cc(C)ccc1S(=O)(=O)NC(=O)C1(C)CCN1C(=O)Cc1ccc(C(C)(C)C)cc1 (centres undefined)	.	.	.	.	.	99.0	100.0
CCOc1cnn(-c2cc(Oc3ccc(C)cc3)ncn2)c(=O)c1Cl	i	-1.1	0.2	14.6	-2.8	101.0	.
CC1CCN(c2ccc3nnc(CCC(=O)NC(C)C)n3n2)CC1	.	.	.	.	.	97.0	91.0
CC(=O)c1c(C)oc2ccc(NS(=O)(=O)c3ccc(F)cc3C)cc12	.	.	.	.	.	73.0*	101.0
CC1(C(=O)Nc2ccc3ccccc3c2)CCC(=O)N1CCCn1ccnc1 (centres undefined)	.	.	.	.	.	94.0	.
COc1ccc(-c2cc(C(=O)Nc3c(C)nn(Cc4ccccc4)c3C)no2)cc1	i	3.0	1.4	11.2	1.2	51.0*	100.0
O=[N+]([O-])c1cccc(/C=N/n2c(-c3cccnc3)n[nH]c2=S)c1	i	6.3	-1.0	-5.3	-3.9	105.0	.
CC(=O)Nc1ccc(-c2ccnc3c2CC(C)(C(=O)Nc2cccc(Oc4ccccc4)c2)O3)cc1 (centres undefined)	.	.	.	.	.	95.0	101.0
CCOC(=O)N1CCC(N2Cc3cccc(C(=O)NCc4ccccn4)c3C2=O)CC1	i	-0.9	-1.3	-2.4	9.5	73.0*	99.0
